# Measured values reported in the M2OR odorant receptor database.
# Residue numbers refer to the chain shown, from its start.
# Tests used:
# Settings in all cases: stereoisomer not certain
# OR6K3 = system: T1, OR6K3
# T1 sequence (whole entry): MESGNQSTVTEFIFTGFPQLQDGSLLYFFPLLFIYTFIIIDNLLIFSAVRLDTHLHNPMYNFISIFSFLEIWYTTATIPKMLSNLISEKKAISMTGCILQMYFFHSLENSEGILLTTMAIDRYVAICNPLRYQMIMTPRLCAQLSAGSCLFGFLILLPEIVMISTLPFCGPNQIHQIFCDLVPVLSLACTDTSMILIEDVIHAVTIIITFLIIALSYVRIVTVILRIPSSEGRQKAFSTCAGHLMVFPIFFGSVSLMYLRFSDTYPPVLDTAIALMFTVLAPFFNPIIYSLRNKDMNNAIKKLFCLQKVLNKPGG
# Outline: (§1)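 Assay methods differ from source to source, frequently being transient luciferase assays in mammalian cell lines. For each receptor–molecule pair, the label responsive (active) applies when the original authors judged the measured signal statistically different from baseline, and non-responsive (inactive) applies otherwise.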
# OR6K6 (Homo sapiens) = biological target: T2, OR6K6 (Homo sapiens) (UniProt Q8NGW6)
# T2 sequence (whole entry): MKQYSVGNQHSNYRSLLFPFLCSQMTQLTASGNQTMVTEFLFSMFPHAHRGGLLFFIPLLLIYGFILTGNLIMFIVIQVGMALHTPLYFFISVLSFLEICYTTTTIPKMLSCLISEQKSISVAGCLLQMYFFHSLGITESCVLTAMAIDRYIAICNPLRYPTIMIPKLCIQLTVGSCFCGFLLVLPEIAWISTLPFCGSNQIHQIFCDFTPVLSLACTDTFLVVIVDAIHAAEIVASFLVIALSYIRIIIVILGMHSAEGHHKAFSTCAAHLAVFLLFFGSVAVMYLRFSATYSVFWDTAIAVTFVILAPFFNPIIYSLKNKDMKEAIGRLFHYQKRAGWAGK
# Outline: as §1
# OR6M1 (Homo sapiens) = biological target: T3, OR6M1 (Homo sapiens) (UniProt Q8NGM8)
# T3 sequence (whole entry): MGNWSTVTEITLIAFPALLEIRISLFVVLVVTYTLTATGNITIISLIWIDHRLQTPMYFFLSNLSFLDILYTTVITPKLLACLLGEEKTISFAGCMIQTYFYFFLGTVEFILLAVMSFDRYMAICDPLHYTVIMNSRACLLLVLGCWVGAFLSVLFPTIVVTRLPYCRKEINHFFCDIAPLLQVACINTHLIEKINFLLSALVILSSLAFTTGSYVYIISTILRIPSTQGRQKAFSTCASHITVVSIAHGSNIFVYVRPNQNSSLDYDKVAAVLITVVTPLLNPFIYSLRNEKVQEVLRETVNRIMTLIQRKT
# Outline: as §1
# OR6M1 R224C = system: T4, OR6M1 R224C
# T4 sequence (whole entry): T3 sequence (whole entry) with R224C
# Outline: as §1
# OR6M1 T276K = system: T5, OR6M1 T276K
# T5 sequence (whole entry): T3 sequence (whole entry) with T276K
# Outline: as §1
# OR6N1 (Homo sapiens) = biological target: T6, OR6N1 (Homo sapiens) (UniProt Q8NGY5)
# T6 sequence (whole entry): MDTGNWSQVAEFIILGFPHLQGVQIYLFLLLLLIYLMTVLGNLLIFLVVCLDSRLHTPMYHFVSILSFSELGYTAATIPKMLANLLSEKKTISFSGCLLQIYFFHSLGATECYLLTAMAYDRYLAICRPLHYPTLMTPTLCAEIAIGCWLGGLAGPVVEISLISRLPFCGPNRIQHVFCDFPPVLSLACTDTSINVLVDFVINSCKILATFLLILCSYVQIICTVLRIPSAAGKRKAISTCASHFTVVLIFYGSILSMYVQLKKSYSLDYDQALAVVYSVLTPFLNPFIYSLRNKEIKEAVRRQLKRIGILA
# Outline: as §1
# OR6N2 (Homo sapiens) = biological target: T7, OR6N2 (Homo sapiens) (UniProt Q8NGY6)
# T7 sequence (whole entry): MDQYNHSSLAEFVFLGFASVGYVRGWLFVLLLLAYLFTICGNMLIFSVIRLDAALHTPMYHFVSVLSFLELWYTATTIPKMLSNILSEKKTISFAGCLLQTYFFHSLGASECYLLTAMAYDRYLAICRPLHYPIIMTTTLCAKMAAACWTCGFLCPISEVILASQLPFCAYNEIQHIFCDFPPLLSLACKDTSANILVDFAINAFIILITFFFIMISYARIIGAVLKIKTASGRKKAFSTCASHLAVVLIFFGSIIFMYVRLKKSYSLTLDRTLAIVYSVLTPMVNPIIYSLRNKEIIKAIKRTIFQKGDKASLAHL
# Outline: as §1
# OR6P1 (Homo sapiens) = biological target: T8, OR6P1 (Homo sapiens) (UniProt Q8NGX9)
# T8 sequence (whole entry): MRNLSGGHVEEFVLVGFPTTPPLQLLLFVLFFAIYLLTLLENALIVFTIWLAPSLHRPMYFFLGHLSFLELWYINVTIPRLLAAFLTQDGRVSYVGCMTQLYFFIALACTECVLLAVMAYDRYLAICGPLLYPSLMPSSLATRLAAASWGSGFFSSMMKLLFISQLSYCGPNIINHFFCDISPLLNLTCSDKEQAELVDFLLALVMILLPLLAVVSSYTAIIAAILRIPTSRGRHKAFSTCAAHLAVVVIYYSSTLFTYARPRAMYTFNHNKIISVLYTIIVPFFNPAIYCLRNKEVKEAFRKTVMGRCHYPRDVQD
# Outline: as §1
# OR6Q1 (Homo sapiens) = biological target: T9, OR6Q1 (Homo sapiens) (UniProt Q8NGQ2)
# T9 sequence (whole entry): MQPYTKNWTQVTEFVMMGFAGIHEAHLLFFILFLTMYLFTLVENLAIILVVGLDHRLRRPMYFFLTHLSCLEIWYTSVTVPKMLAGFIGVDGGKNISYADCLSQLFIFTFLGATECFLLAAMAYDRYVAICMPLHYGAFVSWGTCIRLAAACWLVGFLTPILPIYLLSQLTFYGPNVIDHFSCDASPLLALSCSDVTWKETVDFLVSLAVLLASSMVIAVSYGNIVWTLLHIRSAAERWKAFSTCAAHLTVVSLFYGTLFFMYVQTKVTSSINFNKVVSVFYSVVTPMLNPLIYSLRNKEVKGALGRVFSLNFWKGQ
# Outline: as §1
# OR6S1 (Homo sapiens) = biological target: T10, OR6S1 (Homo sapiens) (UniProt Q8NH40)
# T10 sequence (whole entry): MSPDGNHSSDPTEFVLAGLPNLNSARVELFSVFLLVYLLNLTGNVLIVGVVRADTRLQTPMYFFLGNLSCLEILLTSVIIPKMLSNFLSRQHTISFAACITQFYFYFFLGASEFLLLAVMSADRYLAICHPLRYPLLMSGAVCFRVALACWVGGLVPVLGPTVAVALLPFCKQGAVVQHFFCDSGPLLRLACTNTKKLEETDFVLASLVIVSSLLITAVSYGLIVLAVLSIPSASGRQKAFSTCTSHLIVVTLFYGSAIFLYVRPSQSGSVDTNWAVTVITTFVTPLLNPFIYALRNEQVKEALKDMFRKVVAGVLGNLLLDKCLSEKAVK
# Outline: as §1
# OR6S1 T42I V156I = system: T11, OR6S1 T42I V156I
# T11 sequence (whole entry): T10 sequence (whole entry) with T42I, V156I
# Outline: as §1
# OR6T1 (Homo sapiens) = biological target: T12, OR6T1 (Homo sapiens) (UniProt Q8NGN1)
# T12 sequence (whole entry): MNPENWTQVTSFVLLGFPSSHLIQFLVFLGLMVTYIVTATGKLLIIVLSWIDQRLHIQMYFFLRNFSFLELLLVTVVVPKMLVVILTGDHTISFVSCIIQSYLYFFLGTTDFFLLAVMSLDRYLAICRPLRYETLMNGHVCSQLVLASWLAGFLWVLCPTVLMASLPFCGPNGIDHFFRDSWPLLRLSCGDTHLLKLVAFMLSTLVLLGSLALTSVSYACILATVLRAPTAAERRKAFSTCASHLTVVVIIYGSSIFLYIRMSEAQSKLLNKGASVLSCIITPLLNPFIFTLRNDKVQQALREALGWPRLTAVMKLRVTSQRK
# Outline: as §1
# OR6T1 N2D = system: T13, OR6T1 N2D
# T13 sequence (whole entry): T12 sequence (whole entry) with N2D
# Outline: as §1
# OR6V1 (Homo sapiens) = biological target: T14, OR6V1 (Homo sapiens) (UniProt Q8N148)
# T14 sequence (whole entry): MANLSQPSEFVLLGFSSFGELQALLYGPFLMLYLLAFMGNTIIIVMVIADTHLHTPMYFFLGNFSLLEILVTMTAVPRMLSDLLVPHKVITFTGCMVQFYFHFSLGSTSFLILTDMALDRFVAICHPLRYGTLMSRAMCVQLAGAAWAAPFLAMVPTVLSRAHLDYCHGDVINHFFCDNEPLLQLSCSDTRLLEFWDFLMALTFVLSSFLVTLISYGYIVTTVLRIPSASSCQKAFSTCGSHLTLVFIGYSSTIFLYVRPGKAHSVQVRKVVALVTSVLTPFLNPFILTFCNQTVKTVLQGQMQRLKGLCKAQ
# Outline: as §1
# OR6X1 (Homo sapiens) = biological target: T15, OR6X1 (Homo sapiens) (UniProt Q8NH79)
# T15 sequence (whole entry): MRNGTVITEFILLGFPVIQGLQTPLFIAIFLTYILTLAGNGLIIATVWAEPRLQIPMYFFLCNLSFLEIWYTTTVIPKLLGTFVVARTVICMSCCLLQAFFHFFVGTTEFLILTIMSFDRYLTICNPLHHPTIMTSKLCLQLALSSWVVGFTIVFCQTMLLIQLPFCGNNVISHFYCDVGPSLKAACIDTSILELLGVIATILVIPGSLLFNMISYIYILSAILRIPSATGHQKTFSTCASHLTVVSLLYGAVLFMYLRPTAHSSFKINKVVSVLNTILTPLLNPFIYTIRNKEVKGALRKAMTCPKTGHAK
# Outline: as §1
# OR6Y1 (Homo sapiens) = biological target: T16, OR6Y1 (Homo sapiens) (UniProt Q8NGX8)
# T16 sequence (whole entry): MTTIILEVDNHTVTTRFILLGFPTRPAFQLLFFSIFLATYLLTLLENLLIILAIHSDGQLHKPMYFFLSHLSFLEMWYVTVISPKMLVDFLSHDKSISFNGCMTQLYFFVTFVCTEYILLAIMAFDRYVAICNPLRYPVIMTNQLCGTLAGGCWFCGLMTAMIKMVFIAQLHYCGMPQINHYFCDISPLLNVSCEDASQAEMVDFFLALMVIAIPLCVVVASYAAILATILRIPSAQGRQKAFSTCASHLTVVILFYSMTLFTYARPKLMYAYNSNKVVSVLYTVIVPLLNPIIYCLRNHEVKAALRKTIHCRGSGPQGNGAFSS
# Outline: as §1
# OR7A10 (Homo sapiens) = biological target: T17, OR7A10 (Homo sapiens) (UniProt O76100)
# T17 sequence (whole entry): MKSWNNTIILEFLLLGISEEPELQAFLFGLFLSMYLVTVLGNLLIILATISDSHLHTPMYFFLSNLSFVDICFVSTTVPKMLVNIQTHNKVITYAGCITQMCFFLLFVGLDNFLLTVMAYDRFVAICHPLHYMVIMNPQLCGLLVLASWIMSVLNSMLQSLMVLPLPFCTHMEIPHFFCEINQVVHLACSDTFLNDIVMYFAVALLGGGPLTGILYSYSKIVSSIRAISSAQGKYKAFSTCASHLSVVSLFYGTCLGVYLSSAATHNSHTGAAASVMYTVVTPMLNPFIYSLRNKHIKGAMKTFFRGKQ
# Outline: as §1
# OR7A17 (Homo sapiens) = biological target: T18, OR7A17 (Homo sapiens) (UniProt O14581)
# T18 sequence (whole entry): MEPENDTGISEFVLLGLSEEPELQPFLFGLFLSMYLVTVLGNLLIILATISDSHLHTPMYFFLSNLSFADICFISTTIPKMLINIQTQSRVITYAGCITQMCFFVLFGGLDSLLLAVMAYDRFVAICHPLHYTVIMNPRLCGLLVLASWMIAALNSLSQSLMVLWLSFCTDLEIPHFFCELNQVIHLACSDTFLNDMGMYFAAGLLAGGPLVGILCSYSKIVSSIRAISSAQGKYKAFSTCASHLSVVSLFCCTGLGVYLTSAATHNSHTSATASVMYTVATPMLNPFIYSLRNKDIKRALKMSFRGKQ
# Outline: as §1
# OR7A5 (Homo sapiens) = biological target: T19, OR7A5 (Homo sapiens) (UniProt Q15622)
# T19 sequence (whole entry): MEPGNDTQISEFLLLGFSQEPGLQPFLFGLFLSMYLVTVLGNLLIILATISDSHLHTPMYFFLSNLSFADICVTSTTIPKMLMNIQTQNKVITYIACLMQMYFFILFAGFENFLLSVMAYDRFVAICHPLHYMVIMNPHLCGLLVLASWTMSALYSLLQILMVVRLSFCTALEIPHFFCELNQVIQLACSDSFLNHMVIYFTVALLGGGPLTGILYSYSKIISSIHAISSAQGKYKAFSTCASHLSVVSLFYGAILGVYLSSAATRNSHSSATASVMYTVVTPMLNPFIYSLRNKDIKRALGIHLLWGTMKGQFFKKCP
# Outline: as §1
# OR6K3 (Homo sapiens) = biological target: T20, OR6K3 (Homo sapiens) (UniProt Q8NGY3)
# T20 sequence (whole entry): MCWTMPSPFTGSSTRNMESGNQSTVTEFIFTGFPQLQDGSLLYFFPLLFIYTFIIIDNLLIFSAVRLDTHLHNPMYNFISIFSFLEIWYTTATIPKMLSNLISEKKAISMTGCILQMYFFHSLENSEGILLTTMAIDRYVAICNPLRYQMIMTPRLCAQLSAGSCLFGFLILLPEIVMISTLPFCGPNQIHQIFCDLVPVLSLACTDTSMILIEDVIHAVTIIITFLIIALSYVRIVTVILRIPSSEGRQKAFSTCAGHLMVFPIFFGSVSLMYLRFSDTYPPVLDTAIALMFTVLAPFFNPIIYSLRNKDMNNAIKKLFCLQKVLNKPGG
# Outline: as §1
Compound,odorant receptor agonist call (OR6K3),odorant receptor agonist call (OR6K6 (Homo sapiens)),odorant receptor agonist call (OR6M1 (Homo sapiens)),odorant receptor agonist call (OR6M1 R224C),odorant receptor agonist call (OR6M1 T276K),odorant receptor agonist call (OR6N1 (Homo sapiens)),odorant receptor agonist call (OR6N2 (Homo sapiens)),odorant receptor agonist call (OR6P1 (Homo sapiens)),odorant receptor agonist call (OR6Q1 (Homo sapiens)),odorant receptor agonist call (OR6S1 (Homo sapiens)),odorant receptor agonist call (OR6S1 T42I V156I),odorant receptor agonist call (OR6T1 (Homo sapiens)),odorant receptor agonist call (OR6T1 N2D),odorant receptor agonist call (OR6V1 (Homo sapiens)),odorant receptor agonist call (OR6X1 (Homo sapiens)),odorant receptor agonist call (OR6Y1 (Homo sapiens)),odorant receptor agonist call (OR7A10 (Homo sapiens)),odorant receptor agonist call (OR7A17 (Homo sapiens)),odorant receptor agonist call (OR7A5 (Homo sapiens)),odorant receptor agonist call (OR6K3 (Homo sapiens))
Cc1cnc(C)c(C)n1,inactive,inactive,inactive,inactive,inactive,inactive,inactive,inactive,inactive,inactive,inactive,inactive,inactive,inactive,inactive,inactive,inactive,inactive,inactive,
CCCCC(S)C(C)CO (centres undefined),,inactive,inactive,,,inactive,inactive,inactive,inactive,inactive,,inactive,,inactive,inactive,inactive,inactive,inactive,active,inactive
